# Measurements: ChEMBL document CHEMBL1124060, “2-Ethynylbenzenealkanamines. A new class of calcium entry blockers” (1988)
# Experiments:
# Format in all cases: functional
# Rattus norvegicus [1] = experiment: Ability to lower blood pressure in the spontaneously hypertensive rat (SHR) at 30 mg/kg (p.o.); settings: route oral
# Summary of the method: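 Spontaneously hypertensive rats were given a single oral dose of the compound. The read-out was the maximum fall in blood pressure, in mmHg, after that dose. A P value for significance was reported with each value.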
# Cavia porcellus [2] = species: Cavia porcellus; experiment: Concentration needed to elicit a 75% increase beyond control in coronary flow in ''Langendorff'', guinea pig heart (in vitro)
# Summary of the method: (§1)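 Isolated Langendorff-perfused guinea pig hearts infused with a range of drug concentrations; force (g), rate (beats/min) and coronary flow (mL/min) recorded. A linear regression of percent-control flow gives C175, the micromolar concentration raising flow to 175% of control, reported only if within the tested range. Raw data analysed by paired t tests.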
# Cavia porcellus [3] = species: Cavia porcellus; experiment: Concentration needed to achieve a 75% increase in coronary blood flow in 'Langendorff', guinea pig heart (in vitro negative inotropic activity); summary of the method: as §1
# Cavia porcellus [4] = species: Cavia porcellus; experiment: Concentration needed to achieve a 75% increase in coronary blood flow in 'Langendorff', guinea pig heart (in vitro Negative inotropic potency); summary of the method: as §1
# Rattus norvegicus [5] = experiment: Ability to lower blood pressure in the spontaneously hypertensive rat (SHR) at 10 mg/kg (p.o.); settings: route oral
# Summary of the method: (§2)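 Spontaneously hypertensive rats dosed orally at the stated dose; read-out is the maximum fall in blood pressure (mmHg), with significance shown as P.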
# Rattus norvegicus [6] = experiment: Ability to lower blood pressure in the spontaneously hypertensive rat (SHR) at 3 mg/kg (p.o.); settings: route oral; summary of the method: as §2
# Oryctolagus cuniculus [7] = species: Oryctolagus cuniculus; experiment: In vitro inhibition of development of isometric tension, in response to KCl (60 uM) in rabbit aorta
# Summary of the method: (§3)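 Test compounds at 10 μM; tension and calcium influx each expressed as % change from control, measured against KCl ([…]) or NE (10 μM) stimulus.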
# Oryctolagus cuniculus [8] = species: Oryctolagus cuniculus; experiment: Inhibition of [Ca2+] influx in response to a stimulus of norepinephrine (NE, 10 uM); summary of the method: as §3
# Oryctolagus cuniculus [9] = species: Oryctolagus cuniculus; experiment: In vitro inhibition of development of isometric tension, in response to norepinephrine (NE, 10 uM) in rabbit aorta; summary of the method: as §3
# Oryctolagus cuniculus [10] = species: Oryctolagus cuniculus; experiment: Inhibition of [Ca2+] influx in response to a stimulus of KCL (60 uM); summary of the method: as §3
Structure (SMILES),Max fall in blood pressure (Rattus norvegicus [1]) [mmHg],C175 (Cavia porcellus [2]) [µM],"Contractile force, % of control (Cavia porcellus [3]) [%]",P (Ei) (Cavia porcellus [4]),Max fall in blood pressure (Rattus norvegicus [5]) [mmHg],Max fall in blood pressure (Rattus norvegicus [6]) [mmHg],Control (Cavia porcellus [3]) [%],Change (Oryctolagus cuniculus [7]) [%],Change (Oryctolagus cuniculus [8]) [%],Change (Oryctolagus cuniculus [9]) [%],Change (Oryctolagus cuniculus [10]) [%]
COc1ccc(C#Cc2ccccc2)c(CCCN(C)C)c1,22,0.3,110,>0.5,–,–,–,–,–,–,–
COc1ccc(C#Cc2ccc(SC)cc2)c(CC(C)N(C)CCc2ccc(OC)c(OC)c2)c1 (configuration not stated),45,0.55,80,0.5,–,–,–,–,–,–,–
COc1ccc(CCN(C)C(C)Cc2ccccc2C#Cc2ccccc2)cc1OC (configuration not stated),–,0.2,90,>0.05,13,–,–,–,–,–,–
COc1ccc(C#Cc2ccc(C#N)cc2)c(CC(C)N(C)CCc2ccc(OC)c(OC)c2)c1 (configuration not stated),–,0.45,75,<0.05,27,–,–,–,–,–,–
COc1ccc(C#Cc2ccccc2)c(CC(C)NCCc2ccc(Cl)cc2)c1 (configuration not stated),–,>3,>25,<0.05,39,–,–,–,–,–,–
COc1cccc(CCNC(C)Cc2cc(OC)ccc2C#Cc2ccccc2)c1 (configuration not stated),–,0.004,115,0.019,56,–,–,–,–,–,–
COc1ccc(C#Cc2ccccc2)c(CC(C)NCCc2cccc3ccccc23)c1 (configuration not stated),48,0.083,77,0.003,–,–,–,–,–,–,–
COc1ccc(C#Cc2ccccc2)c(CC(C)N(C)CCc2cccc(Cl)c2)c1 (configuration not stated),–,0.005,95,0.53,–,64,–,–,–,–,–
COc1ccc(C#Cc2ccccc2)c(CCN(C)C)c1,18,3,–,>0.05,–,–,90,–,–,–,–
COC(=O)C1=C(C)NC(C)=C(C(=O)OC)C1c1ccccc1[N+](=O)[O-] [NIFEDIPINE],–,0.013,85,0.014,52,–,–,–,–,–,–
CCC#Cc1ccc(OC)cc1CCCN(C)CCc1ccc(OC)c(OC)c1,–,1,80,<0.05,24,–,–,–,–,–,–
COc1cccc(CCN(C)C(C)Cc2cc(OC)ccc2C#Cc2ccccc2)c1 (configuration not stated),–,0.0035,95,0.21,–,67,–,–,–,–,–
COc1ccc(C#Cc2ccccc2)c(CC(C)N(C)CCc2ccccc2)c1 (configuration not stated),–,0.5,115,>0.5,43,–,–,–,–,–,–
COc1ccc(C#Cc2ccccc2)c(CC(C)N(C)Cc2ccc(OC)c(OC)c2)c1 (configuration not stated),–,3,50,<0.05,20,–,–,–,–,–,–
COc1ccc(C#Cc2ccccc2)c(CC(C)NCCc2cccc(Cl)c2Cl)c1 (configuration not stated),–,0.0048,83,0.031,–,45,–,–,–,–,–
COc1ccc(C#Cc2ccc(Cl)cc2)c(CC(C)N(C)CCc2ccc(OC)c(OC)c2)c1 (configuration not stated),46,0.3,85,>0.5,–,–,–,–,–,–,–
CCCCN(CCc1ccc(OC)c(OC)c1)C(C)Cc1cc(OC)ccc1C#Cc1ccccc1 (configuration not stated),49,>3,–,–,–,–,–,–,–,–,–
COc1ccc(C#Cc2ccc(C(C)C)cc2)c(CC(C)N(C)CCc2ccc(OC)c(OC)c2)c1 (configuration not stated),–,4.04,34,<0.001,–,13,–,–,–,–,–

Structure (SMILES),Max fall in blood pressure (Rattus norvegicus [1]) [mmHg],C175 (Cavia porcellus [2]) [µM],"Contractile force, % of control (Cavia porcellus [3]) [%]",P (Ei) (Cavia porcellus [4]),Max fall in blood pressure (Rattus norvegicus [5]) [mmHg],Max fall in blood pressure (Rattus norvegicus [6]) [mmHg],Control (Cavia porcellus [3]) [%],Change (Oryctolagus cuniculus [7]) [%],Change (Oryctolagus cuniculus [8]) [%],Change (Oryctolagus cuniculus [9]) [%],Change (Oryctolagus cuniculus [10]) [%]
COc1ccc(C#Cc2ccc(C(F)(F)F)cc2)c(CC(C)N(C)CCc2ccc(OC)c(OC)c2)c1 (configuration not stated),49,2,90,>0.5,–,–,–,–,–,–,–
COc1cccc(CC(C)NCCc2ccc(OC)c(OC)c2)c1 (configuration not stated),18,>10,–,–,–,–,–,–,–,–,–
COc1ccc(C#Cc2ccc(F)cc2)c(CC(C)N(C)CCc2ccc(OC)c(OC)c2)c1 (configuration not stated),–,0.0013,78,0.003,–,43,–,–,–,–,–
COc1ccc(C#Cc2ccccc2)c(CCC(C)NCCc2ccc(OC)c(OC)c2)c1 (configuration not stated),20,0.07,123,0.001,–,–,–,–,–,–,–
COc1ccc([C@@H]2Sc3ccccc3N(CCN(C)C)C(=O)[C@@H]2OC(C)=O)cc1 [DILTIAZEM],48,0.18,90,>0.05,–,–,–,-84,-37,-8,-18
COc1cc(CCN(C)C(C)CCc2cc(OC)ccc2C#Cc2ccccc2)cc(OC)c1 (configuration not stated),42,0.095,105,0.15,–,–,–,–,–,–,–
COc1ccc(C#CCCc2ccccc2)c(CCCN(C)CCc2ccc(OC)c(OC)c2)c1,–,1.25,100,>0.5,12,–,–,–,–,–,–
COc1cc(CCNC(C)CCc2cc(OC)ccc2C#Cc2ccccc2)cc(OC)c1 (configuration not stated),34,2.1,87,0.045,–,–,–,–,–,–,–
COc1ccc(C#Cc2ccccc2)c(CC(C)N(C)CCCc2ccccc2)c1 (configuration not stated),52,2.5,95,>0.5,–,–,–,–,–,–,–
COc1ccc(C#Cc2ccccc2)c(CC(C)NCCc2cccc(Cl)c2)c1 (configuration not stated),–,0.03,85,0.007,–,52,–,–,–,–,–
COc1ccc(CCN(C)C(C)CCc2cc(F)ccc2C#Cc2ccccc2)cc1OC (configuration not stated),50,0.34,85,0.45,–,–,–,–,–,–,–
COc1ccc(C#Cc2ccc(N(C)C)cc2)c(CC(C)N(C)CCc2ccc(OC)c(OC)c2)c1 (configuration not stated),–,0.035,115,0.009,–,69,–,–,–,–,–
COc1ccc(C#Cc2ccccc2)c(CC(C)NCCc2ccc([N+](=O)[O-])cc2)c1 (configuration not stated),66,>3,>66,<0.05 Ei,–,–,–,–,–,–,–
COc1ccc(C#Cc2ccccc2)c(CC(C)N(C)CCc2cccc(Cl)c2Cl)c1 (configuration not stated),–,0.015,58,0.007,–,111,–,–,–,–,–
COc1ccc(C#Cc2ccccc2)c(CC(C)N(C)CCc2cccc3ccccc23)c1 (configuration not stated),–,0.19,61,0.005,–,–,–,–,–,–,–
CCCCCCN(C)C(C)Cc1cc(OC)ccc1C#Cc1ccccc1 (configuration not stated),–,>3,–,–,48,–,–,–,–,–,–
COc1ccc(C#Cc2ccccc2)c(CC(C)N(C)CCCCc2ccccc2)c1 (configuration not stated),74,2.75,90,>0.05,–,–,–,–,–,–,–
